Assay [1] deals with Rattus norvegicus. The assay is described as follows: Analgesic activity in rat spinal nerve ligation neuropathic pain model assessed as reversal of allodynia at 30 mg/kg, po measured at 24 hrs relative to control. It is filed as functional. An outline of the steps:
(§1)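 Rat spinal nerve ligation model. Seven days after surgery, rats received a single oral dose (3, 10 or 30 mg/kg) of test agent or vehicle. Tactile allodynia was scored at 2, 4, 8 and 24 h post-dose with calibrated von Frey filaments using an up-down paradigm. Threshold is the force giving a 50% withdrawal rate. %MPE = (post-compound − post-SNL)/(pre-SNL − post-SNL) × 100, where 100% is full reversal.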

The test system of assay [2] is Rattus norvegicus. The assay is described as follows: Analgesic activity in rat spinal nerve ligation neuropathic pain model assessed as reversal of allodynia at 10 mg/kg, po measured at 8 hrs relative to control. It is filed as functional. The procedure, abridged: as §1
Assay [3] deals with Rattus norvegicus. The assay is described as follows: Analgesic activity in rat spinal nerve ligation neuropathic pain model assessed as reversal of allodynia at 3 mg/kg, po measured at 2 hrs relative to control. It is filed as functional. The procedure, abridged: as §1
The target of assay [4] is Kappa-type opioid receptor (Homo sapiens) (UniProt P41145). The assay is described as follows: Binding affinity to kappa opioid receptor (unknown origin) at 25 uM relative to control.
Chain of Kappa-type opioid receptor (Homo sapiens) (P41145 whole entry): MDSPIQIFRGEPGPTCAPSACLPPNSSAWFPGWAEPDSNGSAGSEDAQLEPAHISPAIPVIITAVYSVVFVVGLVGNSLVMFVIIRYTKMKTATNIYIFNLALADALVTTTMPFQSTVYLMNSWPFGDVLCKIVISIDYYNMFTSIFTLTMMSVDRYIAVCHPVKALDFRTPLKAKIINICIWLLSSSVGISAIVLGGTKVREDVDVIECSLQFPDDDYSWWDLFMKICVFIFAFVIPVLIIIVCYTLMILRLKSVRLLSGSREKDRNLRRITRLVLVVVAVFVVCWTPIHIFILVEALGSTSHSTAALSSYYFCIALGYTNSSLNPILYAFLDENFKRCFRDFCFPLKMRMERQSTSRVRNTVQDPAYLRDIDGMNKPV
Assay [5] concerns the target T1, Prostaglandin E2 receptor EP1 subtype (Homo sapiens) (UniProt P34995).
T1 sequence (whole entry): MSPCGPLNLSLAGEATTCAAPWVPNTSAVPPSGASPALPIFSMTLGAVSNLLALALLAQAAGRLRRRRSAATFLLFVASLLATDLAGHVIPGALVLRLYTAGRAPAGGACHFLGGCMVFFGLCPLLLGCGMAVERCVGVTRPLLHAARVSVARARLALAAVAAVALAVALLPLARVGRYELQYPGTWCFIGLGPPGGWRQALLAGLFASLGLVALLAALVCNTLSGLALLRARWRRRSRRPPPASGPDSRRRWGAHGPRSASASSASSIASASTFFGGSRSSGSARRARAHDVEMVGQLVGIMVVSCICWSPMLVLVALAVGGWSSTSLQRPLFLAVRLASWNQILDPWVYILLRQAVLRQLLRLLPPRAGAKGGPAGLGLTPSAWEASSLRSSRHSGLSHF
The assay is described as follows: Binding affinity to prostaglandin receptor EP1 (unknown origin) at 25 uM relative to control.

The target of assay [6] is Sodium channel protein type 9 subunit alpha (Homo sapiens, UniProt Q15858). The assay is described as follows: Inhibition of human NaV1.7 channel expressed in HEK293 cells by FRET assay. It is filed as cell-based. An outline of the steps:
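HEK293 cells stably expressing human Nav1.7. Channel block was read in a functional membrane-potential assay based on FRET between two membrane-associated dyes; IC50 determined.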

The results in this text go back to ChEMBL document CHEMBL2390921, “A novel benzazepinone sodium channel blocker with oral efficacy in a rat model of neuropathic pain” (Bioorg Med Chem Lett, 2013).

One may read the IC50 as the midpoint of a concentration-inhibition curve. A low value points to inhibition by little substance.

Chain of Sodium channel protein type 9 subunit alpha (Q15858 whole entry): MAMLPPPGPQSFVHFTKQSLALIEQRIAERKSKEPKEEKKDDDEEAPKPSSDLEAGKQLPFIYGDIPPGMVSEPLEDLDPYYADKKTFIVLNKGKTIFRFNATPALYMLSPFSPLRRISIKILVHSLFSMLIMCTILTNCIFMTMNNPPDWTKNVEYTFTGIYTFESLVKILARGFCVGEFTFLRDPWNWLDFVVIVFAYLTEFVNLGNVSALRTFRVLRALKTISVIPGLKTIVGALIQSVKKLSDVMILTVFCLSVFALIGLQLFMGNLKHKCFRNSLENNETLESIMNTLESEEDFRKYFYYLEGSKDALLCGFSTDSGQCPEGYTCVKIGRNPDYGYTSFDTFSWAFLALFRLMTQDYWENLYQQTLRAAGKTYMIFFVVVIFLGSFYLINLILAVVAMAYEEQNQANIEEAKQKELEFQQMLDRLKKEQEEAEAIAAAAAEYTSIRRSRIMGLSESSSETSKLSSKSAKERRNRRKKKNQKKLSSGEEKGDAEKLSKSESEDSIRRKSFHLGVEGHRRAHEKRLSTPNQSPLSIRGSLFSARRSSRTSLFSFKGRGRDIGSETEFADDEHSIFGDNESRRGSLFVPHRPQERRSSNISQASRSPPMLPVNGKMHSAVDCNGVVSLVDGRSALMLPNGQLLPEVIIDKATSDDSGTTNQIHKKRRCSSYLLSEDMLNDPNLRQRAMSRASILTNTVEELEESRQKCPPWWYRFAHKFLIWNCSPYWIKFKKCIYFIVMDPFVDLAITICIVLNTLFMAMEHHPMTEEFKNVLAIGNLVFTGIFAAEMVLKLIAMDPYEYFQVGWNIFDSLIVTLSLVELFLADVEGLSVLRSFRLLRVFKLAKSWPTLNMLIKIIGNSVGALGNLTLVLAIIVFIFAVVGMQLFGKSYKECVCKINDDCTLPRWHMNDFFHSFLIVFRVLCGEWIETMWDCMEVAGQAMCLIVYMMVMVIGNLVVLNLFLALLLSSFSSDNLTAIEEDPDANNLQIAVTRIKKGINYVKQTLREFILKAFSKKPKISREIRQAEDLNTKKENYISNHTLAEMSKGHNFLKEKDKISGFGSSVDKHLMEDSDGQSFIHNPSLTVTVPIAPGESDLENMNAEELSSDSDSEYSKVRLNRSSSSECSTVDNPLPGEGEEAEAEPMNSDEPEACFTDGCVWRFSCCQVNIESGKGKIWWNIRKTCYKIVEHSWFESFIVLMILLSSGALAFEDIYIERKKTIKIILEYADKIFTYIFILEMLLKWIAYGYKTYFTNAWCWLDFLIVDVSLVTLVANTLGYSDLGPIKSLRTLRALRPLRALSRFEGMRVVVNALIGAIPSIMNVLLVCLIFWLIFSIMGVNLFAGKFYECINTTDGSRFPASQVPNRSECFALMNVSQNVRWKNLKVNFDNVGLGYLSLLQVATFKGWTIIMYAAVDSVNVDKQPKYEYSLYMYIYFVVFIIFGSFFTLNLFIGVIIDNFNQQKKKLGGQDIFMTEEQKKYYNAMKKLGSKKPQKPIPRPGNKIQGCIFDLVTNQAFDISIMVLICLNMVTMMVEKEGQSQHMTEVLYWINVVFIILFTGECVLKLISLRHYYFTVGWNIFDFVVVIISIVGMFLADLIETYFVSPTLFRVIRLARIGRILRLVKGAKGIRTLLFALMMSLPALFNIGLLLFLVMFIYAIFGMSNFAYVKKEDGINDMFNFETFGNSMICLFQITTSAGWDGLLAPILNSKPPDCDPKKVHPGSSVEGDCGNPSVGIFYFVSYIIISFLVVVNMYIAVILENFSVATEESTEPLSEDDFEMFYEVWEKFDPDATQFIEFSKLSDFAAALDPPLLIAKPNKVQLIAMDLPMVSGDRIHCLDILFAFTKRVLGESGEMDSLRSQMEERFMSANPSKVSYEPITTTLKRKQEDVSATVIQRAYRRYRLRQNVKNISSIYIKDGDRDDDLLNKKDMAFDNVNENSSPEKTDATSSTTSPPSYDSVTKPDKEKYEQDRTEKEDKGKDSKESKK

Take `O=C(N[C@H](Cc1ccccc1F)C(=O)N[C@@H]1CCc2c(F)c(F)cc(F)c2N(C2CC2)C1=O)C1CC1C(F)(F)F` (stereo partly specified): the Activity in the assay on Rattus norvegicus [1] is 10%; with Rattus norvegicus [2], 20%; with Rattus norvegicus [3], 15%; in assay [4], less than 50%; in assay [5] it was less than 50%. The same compound displayed an IC50 in assay [6] of 117 nM.
